# Key:
# [1] = tested on: HEK293T cells; test: MS analysis of TACC1 / MLXIPL phosphopeptides isolated from HEK293T cells; format: cell-based, human; details: serum-starved, 500 nM trametinib pre-treatment 1 h, EGF 5 min
# [2] = tested on: HEK293T cells; format: cell-based, human; details: 500 nM anisomycin 1 h
# In short: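 HEK293T cells were transiently transfected (polyethyleneimine) with FLAG-MLXIPL or TACC1 plasmid. Where indicated, cells were pre-treated with 50 μM SB203580 for 1 h at 37 °C, then given 500 nM anisomycin or 0.001% DMSO vehicle for 1 h at 37 °C. Lysates were clarified and equal protein (BCA) resolved on 5% gels with […] Phos-tag plus 50 μM MnCl2, or by standard SDS-PAGE, then immunoblotted.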
structure (smiles),measurement,setting,value
CC(=O)Nc1cccc(-n2c(=O)n(C3CC3)c(=O)c3c(Nc4ccc(I)cc4F)n(C)c(=O)c(C)c32)c1 [trametinib],EGF-stimulated TACC1 Ser231 phosphorylation,[1],blocked
"COc1ccc(C[C@H]2NC[C@H](O)[C@H]2OC(C)=O)cc1 [Anisomycin, anisomycin]",phosphorylation of TACC1 (mobility shift),[2],did not induce phosphorylation
C[S+]([O-])c1ccc(-c2nc(-c3ccncc3)c(-c3ccc(F)cc3)[nH]2)cc1 (stereo not drawn) [SB203580],anisomycin-induced MLXIPL phosphorylation (mobility shift),[2]; 50 μM SB203580 pre-treatment 1 h,partly dependent on p38α/β

# From article PMC10691213 (Proceedings of the National Academy of Sciences of the …, 2023)
